Assay results as given in ChEMBL document CHEMBL5058577, “EUbOPEN Chemogenomics Library 2 (Multiplex)” (2022).

Tested on: HEK-293T
Assay: Multiplex assay against HEK293T
Type: toxicity, cell-based
Details: human
Summary of the method: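 Cells were classed with CellPathfinder machine-learning gating, first as Hoechst high-intensity objects or normal cells, then (normal cells) as healthy, pyknosed or fragmented nuclei, and finally (pyknosed cells) as mitotic or apoptotic. Staining of live cells at seeding used Hoechst33342, BioTracker Green Microtubule Cytoskeleton Dye, MitoTracker Red and Annexin V Alexa Fluor 680, with imaging on a CQ1 microscope at 37°C and 5% CO2 after compound addition. Tubulin, mitochondrial-mass and membrane-permeability phenotypes are per cents of healthy-nucleus cells.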

[1] = 12 h, 1 µM, compound concentration 1 uM, replicate 1
[2] = 12 h, 1 µM, compound concentration 1 uM, replicate 2
[3] = 12 h, 10 µM, compound concentration 10 uM, replicate 1
[4] = 12 h, 10 µM, compound concentration 10 uM, replicate 2
[5] = 24 h, 1 µM, compound concentration 1 uM, replicate 1
[6] = 24 h, 1 µM, compound concentration 1 uM, replicate 2
[7] = 24 h, 10 µM, compound concentration 10 uM, replicate 1
[8] = 24 h, 10 µM, compound concentration 10 uM, replicate 2
[9] = 48 h, 1 µM, compound concentration 1 uM, replicate 1
[10] = 48 h, 1 µM, compound concentration 1 uM, replicate 2
[11] = 48 h, 10 µM, compound concentration 10 uM, replicate 1
[12] = 48 h, 10 µM, compound concentration 10 uM, replicate 2

CN1CCN(c2cc(-c3ccccc3)nc(N)n2)CC1
Population Apoptotic (%) [1]: 40%
Population Fragmented Nuclei (%) [1]: 8%
Population Healthy Nuclei (%) [1]: 79%
Population Hoechst High Intensity Objects (%) [1]: 6%
Population Membrane Permeable-Phenotype (%) [1]: 0%
Population Mitochondria Different-Phenotype (%) [1]: 35%
Population Mitotic Cells (%) [1]: 60%
Population Normal (%) [1]: 93%
Population Pyknosed Nuclei (%) [1]: 11%
Population Tubulin-Different-Phenotype (%) [1]: 21%
Total Cell Count [1]: 383
Population Apoptotic (%) [2]: 34%
Population Fragmented Nuclei (%) [2]: 5%
Population Healthy Nuclei (%) [2]: 84%
Population Mitochondria Different-Phenotype (%) [2]: 48%
Population Mitotic Cells (%) [2]: 65%
Population Pyknosed Nuclei (%) [2]: 10%
Population Tubulin-Different-Phenotype (%) [2]: 16%
Total Cell Count [2]: 354
Population Apoptotic (%) [3]: 23%
Population Fragmented Nuclei (%) [3]: 7%
Population Healthy Nuclei (%) [3]: 82%
Population Hoechst High Intensity Objects (%) [3]: 7%
Population Membrane Permeable-Phenotype (%) [3]: 0%
Population Mitochondria Different-Phenotype (%) [3]: 46%
Population Mitotic Cells (%) [3]: 76%
Population Normal (%) [3]: 92%
Population Pyknosed Nuclei (%) [3]: 9%
Population Tubulin-Different-Phenotype (%) [3]: 30%
Total Cell Count [3]: 416
Population Apoptotic (%) [4]: 36%
Population Fragmented Nuclei (%) [4]: 6%
Population Healthy Nuclei (%) [4]: 81%
Population Hoechst High Intensity Objects (%) [4]: 10%
Population Mitochondria Different-Phenotype (%) [4]: 63%
Population Mitotic Cells (%) [4]: 63%
Population Normal (%) [4]: 89%
Population Pyknosed Nuclei (%) [4]: 12%
Population Tubulin-Different-Phenotype (%) [4]: 20%
Total Cell Count [4]: 296
Population Apoptotic (%) [5]: 20%
Population Fragmented Nuclei (%) [5]: 9%
Population Healthy Nuclei (%) [5]: 79%
Population Hoechst High Intensity Objects (%) [5]: 4%
Population Membrane Permeable-Phenotype (%) [5]: 1%
Population Mitochondria Different-Phenotype (%) [5]: 16%
Population Mitotic Cells (%) [5]: 79%
Population Normal (%) [5]: 95%
Population Pyknosed Nuclei (%) [5]: 11%
Population Tubulin-Different-Phenotype (%) [5]: 12%
Total Cell Count [5]: 488
Population Apoptotic (%) [6]: 36%
Population Healthy Nuclei (%) [6]: 82%
Population Mitochondria Different-Phenotype (%) [6]: 24%
Population Mitotic Cells (%) [6]: 63%
Population Pyknosed Nuclei (%) [6]: 8%
Population Tubulin-Different-Phenotype (%) [6]: 8%
Total Cell Count [6]: 480
Population Apoptotic (%) [7]: 44%
Population Fragmented Nuclei (%) [7]: 13%
Population Healthy Nuclei (%) [7]: 75%
Population Hoechst High Intensity Objects (%) [7]: 6%
Population Membrane Permeable-Phenotype (%) [7]: 0%
Population Mitochondria Different-Phenotype (%) [7]: 32%
Population Mitotic Cells (%) [7]: 55%
Population Normal (%) [7]: 93%
Population Pyknosed Nuclei (%) [7]: 11%
Population Tubulin-Different-Phenotype (%) [7]: 19%
Total Cell Count [7]: 577
Population Apoptotic (%) [8]: 34%
Population Fragmented Nuclei (%) [8]: 9%
Population Healthy Nuclei (%) [8]: 79%
Population Hoechst High Intensity Objects (%) [8]: 9%
Population Mitochondria Different-Phenotype (%) [8]: 50%
Population Mitotic Cells (%) [8]: 65%
Population Normal (%) [8]: 90%
Population Tubulin-Different-Phenotype (%) [8]: 17%
Total Cell Count [8]: 378
Population Apoptotic (%) [9]: 23%
Population Fragmented Nuclei (%) [9]: 13%
Population Healthy Nuclei (%) [9]: 78%
Population Hoechst High Intensity Objects (%) [9]: 1%
Population Membrane Permeable-Phenotype (%) [9]: 1%
Population Mitochondria Different-Phenotype (%) [9]: 12%
Population Mitotic Cells (%) [9]: 76%
Population Normal (%) [9]: 98%
Population Pyknosed Nuclei (%) [9]: 7%
Population Tubulin-Different-Phenotype (%) [9]: 12%
Total Cell Count [9]: 745
Population Apoptotic (%) [10]: 14%
Population Healthy Nuclei (%) [10]: 80%
Population Hoechst High Intensity Objects (%) [10]: 2%
Population Membrane Permeable-Phenotype (%) [10]: 0%
Population Mitochondria Different-Phenotype (%) [10]: 14%
Population Mitotic Cells (%) [10]: 85%
Population Normal (%) [10]: 97%
Population Pyknosed Nuclei (%) [10]: 6%
Population Tubulin-Different-Phenotype (%) [10]: 9%
Total Cell Count [10]: 804
Population Apoptotic (%) [11]: 16%
Population Fragmented Nuclei (%) [11]: 17%
Population Healthy Nuclei (%) [11]: 75%
Population Hoechst High Intensity Objects (%) [11]: 3%
Population Membrane Permeable-Phenotype (%) [11]: 0%
Population Mitochondria Different-Phenotype (%) [11]: 25%
Population Mitotic Cells (%) [11]: 83%
Population Normal (%) [11]: 96%
Population Pyknosed Nuclei (%) [11]: 6%
Population Tubulin-Different-Phenotype (%) [11]: 14%
Total Cell Count [11]: 861
Population Apoptotic (%) [12]: 27%
Population Fragmented Nuclei (%) [12]: 13%
Population Healthy Nuclei (%) [12]: 81%
Population Membrane Permeable-Phenotype (%) [12]: 1%
Population Mitochondria Different-Phenotype (%) [12]: 24%
Population Mitotic Cells (%) [12]: 72%
Population Pyknosed Nuclei (%) [12]: 4%
Population Tubulin-Different-Phenotype (%) [12]: 11%
Total Cell Count [12]: 645
